Source: ChEMBL document CHEMBL1649328, “Assessment of pandemic and seasonal influenza A (H1N1) virus susceptibility to neuraminidase inhibitors in three enzyme activity inhibition assays” (Antimicrob Agents Chemother, 2010)

Assays:
Influenza A virus [1] = test: Ratio of IC50 for influenza A (A/Washington/29/2009 (H1N1)) virus harboring neuraminidase H275Y mutant to IC50 for influenza A (A/Washington/29/2009 (H1N1)) virus expressing wild type enzyme by fetuin substrate based colorimetric assay; type: functional
Procedure, shortened: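 Colorimetric NA inhibition using a virus dilution that gave 0.4–0.8 OD549. Virus preincubated 1 h at 37°C with half-log inhibitor dilutions (0.03–1,000 nM final) in MES/CaCl2 pH 6.0 buffer. Fetuin (5.5 mg/ml final) then added for 18 h at 37°C. Released sialic acid detected by periodate oxidation and thiobarbituric acid, butanol extraction, read at 549 nm. IC50 curve-fitted, ≥2 experiments. Ratio is variant IC50 over wild-type reference IC50.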

Influenza A virus [2] = test: Antiviral activity against influenza A (A/Montana/02/2009 (H1N1)) virus harboring neuraminidase H275Y mutant after 30 mins by MUNANA substrate based fluorometric assay; type: functional, organism-based
Procedure, shortened: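 Fluorometric NA inhibition with MUNANA (100 μM final). Titrated virus in NA-Star buffer (26 mM MES, 4 mM CaCl2, pH 6.0) was preincubated with ten half-log inhibitor dilutions (0.03–1,000 nM final) for 30 min at 37°C, then with substrate for 30 min at 37°C. The reaction was stopped with 0.1 M glycine in 25% ethanol, pH 10.7, and 4-methylumbelliferone was read at ex 365/em 450 nm. IC50 came from a Vmax·[1−x/(K+x)] fit, mean of ≥3 experiments.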

| Structure (SMILES) | Ratio IC50 (Influenza A virus [1]) | IC50 (Influenza A virus [2]) |
| --- | --- | --- |
| C/C=C\[C@@H]1C[C@H](C(=O)O)N[C@H]1[C@@H](NC(C)=O)[C@](C)(CCC)OC | 2 | 2.6 nM |
| CCC(CC)[C@H](NC(C)=O)[C@@H]1[C@H](O)[C@@H](C(=O)O)C[C@H]1NC(=N)N [PERAMIVIR ANHYDROUS] | 332 | 197 nM |
